# Bioassay records as filed in PubChem BioAssay.
# This is a sample that favours compounds with a hit; in the whole collection about 12% have one here.
# ABCG2 block – ABCG2 efflux pump inhibitors, primary screen, multiplex with ABCB1, IgMXP3 cells, flow cytometry. Broad substrate specificity ATP-binding cassette transporter ABCG2 (Homo sapiens), Q9UNQ0. JC-1 efflux. inhibition, % at 6.6 µM. 190,000 tested, 0.1% active. AID 1325, 2008;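 active means inhibition above 80%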;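 further: 0% = DMSO and 100% = nicardipine control wells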
#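 Assay system – ABCG2 IgMXP3 and barcoded ABCB1 CCRF-Adr cell mix · Input – 3 million cells/mL in well · Reagent – JC-1 fluorescent substrate · Compound – single test compound dose, 6.6 µM final · Timing – 10 min exposure at 25 °C with rotation, no wash · Detection – flow cytometry of retained JC-1 fluorescence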
# ABCB1 inh – ABCB1 efflux pump inhibitors, primary screen, cell-based, multiplex, flow cytometry, ABCG2 counter-screen; CCRF-Adr cells, JC-1 efflux; inhibition, % at 6.6 µM; 190,000 tested, 0.067% active; AID 1326, 2008; in the data active means inhibition above about 40%;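 further: 0% = vehicle and 100% = reference inhibitor; higher value means more JC-1 retained so stronger ABCB1 efflux block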
# L major viab – Leishmania major promastigote growth inhibition, primary screen; Leishmania major promastigotes, resazurin fluorescence viability; inhibition, % at 10 µM; 200,000 tested, 9% active; AID 1063, 2008; in the data active means inhibition above about 50%;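 further: promastigotes grown with compound for 44 hours at 28 °C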
# RAM inhibit – inhibitors of the yeast RAM network, primary screen, dse1pr::URA3 reporter, 5-FOA selection | inhibition, % at 50 µM | S. cerevisiae dse1pr::URA3 reporter, 5-FOA growth OD615, 2 d; analog-sensitive cbk1-as2 kinase mutant strain | 190,000 tested, 1.8% active | AID 868, 2007;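 active means inhibition above a set limit, 3 SD over mean compound inhibition, cut at about 8.4% in these data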;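 further: 0% = DMSO-only wells with no growth and 100% = 10 µM 1-NA-PP1 full growth; inhibition rescues growth on 5-FOA so higher OD means more RAM inhibition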
# WT yeast gro inh – growth inhibition of WT strain, primary screen, mitochondrial fusion inhibitor project, WT and mutant strains, chemical genetic; mitochondrial fusion phenotypic screen; inhibition, % at 10 µM; 190,000 tested, 2.1% active; AID 1362, 2008; in the data active means inhibition above about 58%; tested in S. cerevisiae
# Numbers without * were called inactive; . = no result shown.
SMILES,ABCG2 block,ABCB1 inh,L major viab,RAM inhibit,WT yeast gro inh
CCN1CCN(C(=S)c2ccc(Cl)c(Cl)c2)CC1,1,1,90*,-1,-1
O=C(Cn1cccc1)N1CCN(C(c2ccccc2)c2ccccc2)CC1,0,0,30,-1,-15
Cc1ccccc1OCC(=O)NCCN1CCCC1,4,1,-2,1,9
COc1ccc(C)cc1S(=O)(=O)N1c2ccccc2CC1C (stereo not drawn),0,0,100*,1,1
COc1nc(-c2ccccc2)cc(-c2ccc(OC)c(OC)c2)n1,2,1,61*,4,4
CCOc1ccccc1NC(=O)C1CCN(C(=O)c2cccs2)CC1,3,1,-2,2,-1
Cc1ccc(OCC(O)Cn2c(=N)n(CCN3CCCCC3)c3ccccc32)cc1 (stereo not drawn),1,0,100*,-1,3
Nc1c(S(=O)(=O)c2ccccc2)c2nc3ccccc3nc2n1/N=C/c1ccco1,-1,0,17,1,2
CCN(C(=O)c1ccc2c(Cl)c3c(nc2c1)CCC3)c1cccc(C)c1,32,9,28,-1,42
Cc1ccc(OCCn2c(C3CC(=O)N(Cc4ccccc4)C3)nc3ccccc32)cc1 (stereo not drawn),-2,-1,92*,1,9
O=C(Nc1ccc(Cl)cc1)N1CCSCC1,3,0,1,0,-9
CCOC(=O)C(C)Sc1ccc2nnc(CCNS(=O)(=O)c3ccccc3)n2n1 (stereo not drawn),4,1,1,0,2
COc1cc(C(C(=O)NC2CCCCC2)N(C(=O)Cc2c[nH]c3ccccc23)c2ccc(C)cc2)cc(OC)c1OC (stereo not drawn),0,.,90*,6,-28
COc1ccc(OC)c(-c2cc(C(=O)Nc3c(C)nn(Cc4ccc(Cl)cc4)c3C)no2)c1,16,0,52*,2,46
COc1ccc(-c2nn(-c3ccccc3)cc2/C=N/n2cnnc2)cc1OC,7,1,4,0,5
COc1ccc2[nH]c(=O)c(CN(C(=O)NC3CCCCC3)C3CCCC3)cc2c1,40,8,100*,1,18
CCOc1ccccc1/C=N/NC(=O)c1cccc(Cl)c1,10,1,-10,4,-4
Clc1ccc(-c2csc3ncnc(N4CCc5ccccc5C4)c23)cc1,4,1,42,4,65*
C=CCn1c(SCC(=O)Nc2ccc3c(c2)OCO3)nnc1-c1ccccc1OC,6,1,-3,1,-11
O=C(Nc1ccc2oc(-c3cccnc3)nc2c1)c1ccc([N+](=O)[O-])o1,0,0,100*,3,3
Nn1c(=O)c2ccccc2n2c(SCc3ccc(C(F)(F)F)cc3)nnc12,1,1,11,8.6*,-19
O=C1CN(c2nc(-c3cccs3)nc3sc4c(c23)CCCC4)CCN1,-1,0,76*,4,33
NC(=O)CSc1ncnc2c1oc1ccccc12,3,0,-6,3,14
CC1(C)c2ssc(=S)c2-c2ccccc2N1C(=O)CSC1=NCCS1,2,1,5,2,0
CC1CN(C2CCN(C(=O)c3ccccc3Cl)CC2)CC(C)O1 (stereo not drawn),0,0,88*,3,-19
SMILES,ABCG2 block,ABCB1 inh,L major viab,RAM inhibit,WT yeast gro inh
CCOc1ccc(C(=O)Nc2cc(S(=O)(=O)Nc3ccccc3Cl)ccc2N2CCOCC2)cc1,14,2,97*,7,8
O=C(COC(=O)CCSc1ccc(Cl)cc1)NCc1ccco1,7,0,-7,2,0
CCOC(=O)N1CCN(CC(=O)Nc2ccc([N+](=O)[O-])cc2C(=O)Nc2ccccc2F)CC1,19,4,75*,3,16
COc1ccccc1NS(=O)(=O)c1ccc(N/N=C/c2c(C)nn(-c3ccccc3)c2N2CCCC2)c([N+](=O)[O-])c1,1,5,100*,9.6*,18
COc1ccc(NC(=O)Nc2ccccc2OC)cc1,2,0,2,3,20
Cc1ccc(SCC(=O)O/N=C(\N)c2cccc([N+](=O)[O-])c2)cc1,2,0,-3,1,59*
